Experimental data as given in ChEMBL document CHEMBL1764987, “The identification of the 2-phenylphthalazin-1(2H)-one scaffold as a new decorable core skeleton for the design of potent and selective human A3 adenosine receptor antagonists” (J Med Chem, 2011).

What was measured:
Adenosine receptor A3 [1] = biological target: T1, Adenosine receptor A3 (Homo sapiens, UniProt P0DMS8); experiment: Displacement of [125I]AB-MECA from human cloned adenosine A3 receptor expressed in CHO cells; assay type: cell-based
T1 sequence (P0DMS8 whole entry): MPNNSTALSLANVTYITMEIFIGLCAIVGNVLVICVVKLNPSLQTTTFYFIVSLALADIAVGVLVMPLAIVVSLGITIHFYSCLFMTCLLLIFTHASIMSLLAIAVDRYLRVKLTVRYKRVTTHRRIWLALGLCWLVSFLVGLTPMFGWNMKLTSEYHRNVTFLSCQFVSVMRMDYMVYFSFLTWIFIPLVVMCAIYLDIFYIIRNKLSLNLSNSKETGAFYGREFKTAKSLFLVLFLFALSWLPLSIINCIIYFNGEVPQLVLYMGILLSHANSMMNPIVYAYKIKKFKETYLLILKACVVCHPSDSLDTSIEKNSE
How it was run: (§1)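 Membranes from CHO cells stably expressing hA3 AR, labelled with [125I]AB-MECA (Kd 1.4 nM). IC50 from nonlinear regression using five displacer concentrations, each in triplicate. Ki calculated by Cheng-Prusoff, mean ± SEM of four assays. Single-point data are percent inhibition of specific binding at 1 μM.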

[2] = biological target: T2, Adenosine receptor A1 (Homo sapiens) (UniProt P30542); experiment: Displacement of [3H]DPCPX from human cloned adenosine A1 receptor expressed in CHO cells at 10 uM; assay type: cell-based
T2 sequence (whole entry): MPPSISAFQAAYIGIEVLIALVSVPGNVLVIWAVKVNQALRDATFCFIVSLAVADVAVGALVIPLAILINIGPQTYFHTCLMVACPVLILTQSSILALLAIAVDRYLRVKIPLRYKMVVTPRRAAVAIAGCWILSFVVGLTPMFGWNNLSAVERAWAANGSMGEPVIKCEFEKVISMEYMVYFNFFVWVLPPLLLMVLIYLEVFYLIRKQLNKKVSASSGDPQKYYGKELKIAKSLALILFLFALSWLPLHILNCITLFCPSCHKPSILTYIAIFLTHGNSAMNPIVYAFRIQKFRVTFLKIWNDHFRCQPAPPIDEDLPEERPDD
How it was run: (§2)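 Radioligand displacement in CHO membranes stably expressing hA1 ([3H]DPCPX, Kd 3 nM) or hA2A ([3H]NECA, Kd 30 nM). Percent inhibition of specific binding at 10 μM. Full curves used five concentrations in triplicate, with IC50 converted to Ki by Cheng-Prusoff.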

[3] = biological target: Adenosine receptor A2a (Homo sapiens) (UniProt P29274); experiment: Displacement of [3H]NECA from human cloned adenosine A2A receptor expressed in CHO cells at 10 uM; assay type: cell-based; how it was run: as §2
[4] = biological target: T3, Adenosine receptor A3 (Homo sapiens) (UniProt P0DMS8); experiment: Displacement of [125I]AB-MECA from human cloned adenosine A3 receptor expressed in CHO cells at 1 uM; assay type: cell-based; how it was run: as §1
T3 sequence (whole entry): T1 sequence (P0DMS8 whole entry)

Adenosine receptor A3 [5] = biological target: T1, Adenosine receptor A3; experiment: Antagonist activity at human cloned adenosine A3 receptor expressed in CHO cells assessed as inhibition of […] after 15 mins; assay type: functional, cell-based
How it was run: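 CHO cells stably expressing hA3 plated and grown 48 h. Preincubated 15 min at 37 °C with Ro20-1724 (20 μM) and adenosine deaminase (1 U/mL). Compound (1 nM to 10 μM) given for 15 min at 37 °C, then 100 nM NECA. Reversal of NECA-induced cAMP inhibition measured by [3H]cAMP competitive protein binding assay. IC50 from sigmoid nonlinear regression, means ± SEM of three experiments.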

[6] = biological target: T4, Adenosine receptor A2b (Homo sapiens) (UniProt P29275); experiment: Antagonist activity at human cloned adenosine A2B receptor expressed in CHO cells assessed as inhibition of NECA-induced cAMP accumulation at 1 nM to 10 uM after 15 mins; assay type: functional, cell-based
T4 sequence (whole entry): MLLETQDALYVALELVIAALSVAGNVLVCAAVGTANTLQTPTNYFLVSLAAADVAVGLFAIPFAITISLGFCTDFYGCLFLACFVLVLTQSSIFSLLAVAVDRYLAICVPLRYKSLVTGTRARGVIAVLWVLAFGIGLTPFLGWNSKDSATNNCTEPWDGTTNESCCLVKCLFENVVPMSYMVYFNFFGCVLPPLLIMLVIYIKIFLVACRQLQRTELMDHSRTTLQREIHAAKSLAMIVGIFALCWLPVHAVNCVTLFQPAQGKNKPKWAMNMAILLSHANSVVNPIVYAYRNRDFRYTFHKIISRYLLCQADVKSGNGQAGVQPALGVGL
How it was run: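 Stably transfected CHO cells (~60000) plated and grown 48 h. Preincubated 15 min at 37 °C in DMEM containing Ro20-1724 (20 μM) and adenosine deaminase (1 U/mL). Compound (1 nM to 10 μM) added for 15 min at 37 °C, then 100 nM NECA. Reaction stopped with 0.4 N HCl and lysate neutralised with KOH. cAMP measured by competitive binding to beef adrenal binding protein with [3H]cAMP (2 nM) for 150 min at 4 °C, then filtration. Read-out is percent inhibition of NECA-stimulated cAMP.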

[7] = Displacement of [3H]CGS21680 from adenosine A2A receptor in bovine brain membranes; assay type: cell membranes, Bos taurus
[8] = biological target: Adenosine receptors; A1 & A3 (Homo sapiens) (UniProt P30542+P0DMS8); experiment: Selectivity ratio of Ki for human cloned adenosine A1 receptor to Ki for human cloned adenosine A3 receptor
How it was run: (§3)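 Ki values from radioligand displacement at hA1 ([3H]DPCPX, Kd 3 nM), hA2A ([3H]NECA, Kd 30 nM) and hA3 ([125I]AB-MECA, Kd 1.4 nM) in CHO membranes. Five displacer concentrations in triplicate, Cheng-Prusoff conversion, means of four assays. Ratio taken as A1 or A2A Ki over A3 Ki.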

Homo sapiens = species on record: Homo sapiens; experiment: Selectivity ratio of Ki for human cloned adenosine A2A receptor to Ki for human cloned adenosine A3 receptor; how it was run: as §3

Adenosine receptor A2a (Homo sapiens), sequence (P29274 whole entry): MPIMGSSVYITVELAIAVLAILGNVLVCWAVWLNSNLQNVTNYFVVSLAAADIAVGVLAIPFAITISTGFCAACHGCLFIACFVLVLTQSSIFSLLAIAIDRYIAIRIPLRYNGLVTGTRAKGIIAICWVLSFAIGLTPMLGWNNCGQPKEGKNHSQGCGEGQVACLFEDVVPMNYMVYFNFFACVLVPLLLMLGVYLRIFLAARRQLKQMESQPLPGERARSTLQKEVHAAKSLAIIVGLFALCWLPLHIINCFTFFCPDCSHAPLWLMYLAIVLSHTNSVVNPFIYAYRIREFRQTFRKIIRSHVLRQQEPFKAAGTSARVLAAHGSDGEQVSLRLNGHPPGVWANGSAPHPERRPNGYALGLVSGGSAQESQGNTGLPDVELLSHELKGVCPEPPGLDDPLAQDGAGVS

Structure (SMILES) | Ki (Adenosine receptor A3 [1]) [nM] | inhibition [2] [%] | inhibition [3] [%] | inhibition [4] [%] | IC50 (Adenosine receptor A3 [5]) [nM] | inhibition [6] [%] | Ki [7] [nM] | Ratio Ki [8] | Ratio Ki (Homo sapiens)
CC(=O)Nc1nn(-c2ccccc2)c(=O)c2ccccc12 |  | 52 | 14 | 0 |  |  |  |  | 
COc1cccc(NC(=O)Nc2nn(-c3ccccc3)c(=O)c3ccccc23)c1 | 9.75 | 45 | 28 |  | 18 | 57 |  |  | 
Nc1nn(-c2ccccc2)c(=O)c2ccccc12 |  | 24 | 45 | 8 |  |  |  |  | 
Nc1nc2ccccc2n2c(=O)n(-c3ccccc3)nc12 | 490 |  |  |  |  |  |  |  | 
CC(=O)N(C(C)=O)c1nn(-c2ccccc2)c(=O)c2ccccc12 |  | 47 | 10 | 0 |  |  |  |  | 
O=C(Nc1ccccc1)Nc1nc2ccccc2n2c(=O)n(-c3ccccc3)nc12 |  |  |  |  |  |  | 2300 |  | 
COc1ccc(NC(=O)Nc2nn(-c3ccccc3)c(=O)c3ccccc23)cc1 | 60.6 | 4 | 51 |  | 28 | 0 |  |  | 
COc1ccc(NC(=O)Nc2nn(-c3ccccc3)c(=O)c3ccccc23)c(OC)c1 |  | 29 | 33 | 33 |  |  |  |  | 
Cc1ccc(NC(=O)Nc2nn(-c3ccccc3)c(=O)c3ccccc23)cc1 |  | 29 | 0 | 45 |  |  |  |  | 
COc1ccc(C(=O)Nc2nn(-c3ccccc3)c(=O)c3ccccc23)cc1 |  | 0 | 17 | 10 |  |  |  |  | 
O=C(Nc1nn(-c2ccccc2)c(=O)c2ccccc12)c1ccc(Cl)cc1 |  | 26 | 17 | 17 |  |  |  |  | 
O=C(Nc1ccc(Cl)cc1)Nc1nn(-c2ccccc2)c(=O)c2ccccc12 |  | 10 | 9 | 13 |  |  |  |  | 
COc1ccc(OC)c(NC(=O)Nc2nn(-c3ccccc3)c(=O)c3ccccc23)c1 | 0.776 | 0 | 19 |  | 8.25 | 0 |  | 10000 | 10000

The next lines start with the values.

Ki (Adenosine receptor A3 [1]) [nM] | inhibition [2] [%] | inhibition [3] [%] | inhibition [4] [%] | IC50 (Adenosine receptor A3 [5]) [nM] | inhibition [6] [%] | Ki [7] [nM] | Ratio Ki [8] | Ratio Ki (Homo sapiens) | Structure (SMILES)
274 | 28 | 28 |  |  |  |  |  |  | COc1ccccc1CNC(=O)Nc1nn(-c2ccccc2)c(=O)c2ccccc12
1100 | 44 | 35 |  |  |  |  |  |  | O=C(Nc1nn(-c2ccccc2)c(=O)c2ccccc12)c1ccccc1
178 | 44 | 42 |  |  |  |  |  |  | O=C(Nc1ccccc1)Nc1nn(-c2ccccc2)c(=O)c2ccccc12
 | 23 | 4 | 28 |  |  |  |  |  | O=C(Cc1ccccc1)Nc1nn(-c2ccccc2)c(=O)c2ccccc12
 | 0 | 3 | 49 |  |  |  |  |  | O=C(Nc1ccccc1Cl)Nc1nn(-c2ccccc2)c(=O)c2ccccc12
 | 20 | 28 | 22 |  |  |  |  |  | Cc1ccccc1NC(=O)Nc1nn(-c2ccccc2)c(=O)c2ccccc12
8.9 | 0 | 17 |  | 17 | 16 |  |  |  | COc1ccccc1NC(=O)Nc1nn(-c2ccccc2)c(=O)c2ccccc12
 | 23 | 41 | 8 |  |  |  |  |  | O=C(Nc1nn(-c2ccccc2)c(=O)c2ccccc12)c1ccco1
29.6 | 20 | 23 |  | 1.15 | 34 |  |  |  | O=C(NCc1ccccc1)Nc1nn(-c2ccccc2)c(=O)c2ccccc12
